Measurements reported in ChEMBL document CHEMBL3792310, “Amine-free melanin-concentrating hormone receptor 1 antagonists: Novel non-basic 1-(2H-indazole-5-yl)pyridin-2(1H)-one derivatives and mitigation of mutagenicity in Ames test” (Bioorg Med Chem, 2016).
Active and inactive are the calls of the source. The rule behind the calls is not given here.

Key:
[1] = biological target: T1, Melanin-concentrating hormone receptor 1 (Homo sapiens, UniProt Q99705); assay: Displacement of [125I]-MCH(4 to 19) from human MCHR1 expressed in CHO cell membranes after 1 hr liquid scintillation counting
T1 sequence (Q99705 whole entry): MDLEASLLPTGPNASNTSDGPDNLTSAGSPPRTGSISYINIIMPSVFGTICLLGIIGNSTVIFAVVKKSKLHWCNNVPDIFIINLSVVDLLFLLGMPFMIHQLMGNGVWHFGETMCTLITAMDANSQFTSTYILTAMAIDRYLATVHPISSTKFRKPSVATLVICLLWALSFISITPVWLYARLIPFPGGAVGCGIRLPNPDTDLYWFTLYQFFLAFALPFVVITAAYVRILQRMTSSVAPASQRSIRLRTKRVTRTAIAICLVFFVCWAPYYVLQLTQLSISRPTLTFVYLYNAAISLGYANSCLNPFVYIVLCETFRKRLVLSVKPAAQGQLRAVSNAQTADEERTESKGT

[2] = biological target: Melanin-concentrating hormone receptor 1 (Rattus norvegicus, UniProt P97639); assay: Displacement of [125I]-MCH(4 to 19) from rat MCHR1 expressed in CHO cell membranes after 1 hr by liquid scintillation counting
Melanin-concentrating hormone receptor 1 (Rattus norvegicus, UniProt P97639), sequence (P97639 whole entry): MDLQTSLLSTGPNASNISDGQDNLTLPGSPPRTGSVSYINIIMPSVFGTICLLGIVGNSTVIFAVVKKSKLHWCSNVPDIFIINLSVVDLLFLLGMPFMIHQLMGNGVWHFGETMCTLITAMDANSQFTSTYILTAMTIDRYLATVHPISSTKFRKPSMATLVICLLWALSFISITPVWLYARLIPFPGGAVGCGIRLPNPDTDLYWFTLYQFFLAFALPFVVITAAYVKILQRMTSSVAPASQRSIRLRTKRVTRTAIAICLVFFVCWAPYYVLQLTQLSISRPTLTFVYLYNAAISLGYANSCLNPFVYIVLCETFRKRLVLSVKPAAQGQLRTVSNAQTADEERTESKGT

[3] = system: Rattus norvegicus; assay: Antiobesity activity in DIO-F344/Jcl rat assessed as reduction in body weight at 10 mg/kg, po dosed for 2 weeks and measured every 2 or 3 days relative to vehicle control; format: functional; set-up: scale not given: the % may be the effect or the level left
Procedure, shortened: (§1)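 DIO-F344 rats, 48 weeks old, habituated and grouped as for the acute study. Dosed orally once daily for 2 weeks at 2 mL/kg in 0.5% methylcellulose, 1–3 h before dark onset, after body weight measurement; n = 6. Sibutramine positive control. Food intake read every 2 or 3 days. Body weight change is taken as percent of initial weight; mean and SD reported.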

[4] = system: Rattus norvegicus; assay: Antiobesity activity in DIO-F344/Jcl rat assessed as reduction in body weight at 3 mg/kg, po dosed for 2 weeks and measured every 2 or 3 days relative to vehicle control; format: functional, organism-based; procedure, shortened: as §1
[5] = system: Rattus norvegicus; assay: Anorectic effect in DIO-F344/Jcl rat assessed as reduction in cumulative food intake at 10 mg/kg, po administered once daily for 2 weeks measured during compound dosing; set-up: scale not given: the % may be the effect or the level left
[6] = biological target: T1, Melanin-concentrating hormone receptor 1; assay: Antagonist activity at human MCHR1 expressed in CHO cells assessed as inhibition of MCH-stimulated Ca2+ mobilization measured every 2 secs by fluorometric analysis; format: functional, cell-based
Procedure, shortened: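 Human MCHR1 stably transfected into CHO dhfr− cells; clone no.4 used. Cells seeded at 20000/well, cultured about 24 h at 37 °C in 5% CO2, loaded with Fluo4 dye for 30 min. Compound in 10 mM HEPES pH 7.4 buffer with 0.1% BSA added first, then MCH(4–19) at 2 nM final. Fluorescence read at 2 s intervals; inhibition % taken against ligand-only and DMSO-only wells.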

[7] = system: Rattus norvegicus; assay: Anorectic effect in DIO-F344/Jcl rat at 3 mg/kg, po administered for 2 days started 2 hrs prior to onset of dark period measured during compound dosing; format: functional
Procedure, shortened: (§2)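 Male DIO-F344/Jcl rats, 44 weeks old, on high-fat diet from 5 weeks of age. Singly housed on powder high-fat diet and habituated to oral dosing with tap water, then grouped by day-0 food intake and body weight. Oral dosing at 2 mL/kg in 0.5% methylcellulose 2 h before dark onset for 2 days, n = 6. Two-day food intake is expressed as inhibition rate versus vehicle.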

[8] = Volume of distribution at steady state in Sprague-Dawley rat at 0.1 mg/kg, iv administered through cassette dosing by LC/MS/MS analysis; format: ADME, organism-based; details: in vivo, read-out: Vdss
Procedure, shortened: (§3)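 Male SD rats, eight weeks old, fed; cassette dosing iv at 0.1 mg/kg or po at 1 mg/kg as a suspension in 0.5% methylcellulose, n = 3. Plasma taken from blood, deproteinized with acetonitrile, centrifuged, and the supernatant measured by LC/MS/MS. AUC covers 0–8 h.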

[9] = biological target: T2, Cytochrome P450 2C8 (Homo sapiens, UniProt P10632); assay: Reversal inhibition of CYP2C8 (unknown origin) at 10 uM; format: ADME
T2 sequence (P10632 whole entry): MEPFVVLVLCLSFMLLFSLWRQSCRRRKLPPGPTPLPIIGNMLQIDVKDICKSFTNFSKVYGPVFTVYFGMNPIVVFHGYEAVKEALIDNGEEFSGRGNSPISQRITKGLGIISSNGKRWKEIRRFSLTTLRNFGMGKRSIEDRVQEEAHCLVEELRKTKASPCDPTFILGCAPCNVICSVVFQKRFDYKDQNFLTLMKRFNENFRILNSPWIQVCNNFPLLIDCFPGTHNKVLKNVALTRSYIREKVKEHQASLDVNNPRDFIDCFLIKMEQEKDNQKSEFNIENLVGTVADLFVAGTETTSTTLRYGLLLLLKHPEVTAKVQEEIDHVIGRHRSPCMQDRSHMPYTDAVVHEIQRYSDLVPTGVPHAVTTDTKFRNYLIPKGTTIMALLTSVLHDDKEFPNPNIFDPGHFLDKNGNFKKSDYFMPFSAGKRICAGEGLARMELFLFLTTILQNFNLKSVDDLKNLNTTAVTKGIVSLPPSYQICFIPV

[10] = Total plasma clearance in Sprague-Dawley rat at 0.1 mg/kg, iv administered through cassette dosing by LC/MS/MS analysis; format: ADME, organism-based; procedure, shortened: as §3
[11] = Cmax in Sprague-Dawley rat at 1 mg/kg, po administered through cassette dosing by LC/MS/MS analysis; format: ADME, organism-based; set-up: dose 1 mg/kg, route oral; details: in vivo; procedure, shortened: as §3
[12] = AUC(0 to 8 hrs) in Sprague-Dawley rat at 1 mg/kg, po administered through cassette dosing by LC/MS/MS analysis; format: ADME, organism-based; set-up: dose 1 mg/kg, route oral; details: in vivo; procedure, shortened: as §3
[13] = biological target: T3, Cytochrome P450 1A2 (Homo sapiens, UniProt P05177); assay: Reversal inhibition of CYP1A2 (unknown origin) at 10 uM; format: ADME
T3 sequence (P05177 whole entry): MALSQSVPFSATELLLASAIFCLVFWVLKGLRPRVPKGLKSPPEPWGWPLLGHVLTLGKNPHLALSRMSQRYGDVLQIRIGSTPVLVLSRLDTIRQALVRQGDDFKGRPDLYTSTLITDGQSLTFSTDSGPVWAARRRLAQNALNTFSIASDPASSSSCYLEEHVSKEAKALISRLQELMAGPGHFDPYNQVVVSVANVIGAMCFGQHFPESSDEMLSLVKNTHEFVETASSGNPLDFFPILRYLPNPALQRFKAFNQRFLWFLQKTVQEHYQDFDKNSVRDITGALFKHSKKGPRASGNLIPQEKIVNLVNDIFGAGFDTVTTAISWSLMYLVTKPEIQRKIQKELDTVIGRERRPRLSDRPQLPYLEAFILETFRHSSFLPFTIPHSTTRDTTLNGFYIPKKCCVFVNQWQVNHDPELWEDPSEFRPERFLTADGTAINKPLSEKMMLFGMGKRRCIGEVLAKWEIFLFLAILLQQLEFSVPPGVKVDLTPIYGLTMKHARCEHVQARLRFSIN

[14] = Tmax in Sprague-Dawley rat at 1 mg/kg, po administered through cassette dosing by LC/MS/MS analysis; format: ADME, organism-based; details: in vivo; procedure, shortened: as §3
[15] = organism: Mus musculus; assay: Anorectic effect in wild type mouse assessed as reduction in food intake; format: functional, organism-based
[16] = Fraction unbound in DIO-F344/Jcl rat plasma at 10 mg/kg, po; format: ADME, organism-based
[17] = organism: Mus musculus; assay: Toxicity in MCHR deficient mouse assessed as effect on food intake; format: organism-based; details: in vivo
[18] = biological target: Cytochrome P450 3A4 (Homo sapiens, UniProt P08684); assay: Reversal inhibition of CYP3A4 (unknown origin) at 10 uM; format: ADME
Cytochrome P450 3A4, sequence (P08684 whole entry): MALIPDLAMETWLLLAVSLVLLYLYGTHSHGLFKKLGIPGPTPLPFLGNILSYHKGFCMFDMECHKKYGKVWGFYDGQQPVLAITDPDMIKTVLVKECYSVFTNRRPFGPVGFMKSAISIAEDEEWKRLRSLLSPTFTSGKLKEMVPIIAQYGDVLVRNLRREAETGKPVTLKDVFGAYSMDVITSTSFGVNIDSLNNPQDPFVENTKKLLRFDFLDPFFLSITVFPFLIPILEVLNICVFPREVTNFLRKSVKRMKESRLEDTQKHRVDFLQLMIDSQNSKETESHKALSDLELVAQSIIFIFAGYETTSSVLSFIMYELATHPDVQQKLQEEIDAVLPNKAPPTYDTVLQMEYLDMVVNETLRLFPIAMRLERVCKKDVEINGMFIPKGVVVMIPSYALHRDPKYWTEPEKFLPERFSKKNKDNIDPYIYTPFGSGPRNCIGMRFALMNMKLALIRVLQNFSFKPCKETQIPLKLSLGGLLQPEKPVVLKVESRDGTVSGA

[19] = biological target: Cytochrome P450 2C9 (Homo sapiens, UniProt P11712); assay: Reversal inhibition of CYP2C9 (unknown origin) at 10 uM; format: ADME
Cytochrome P450 2C9, sequence (P11712 whole entry): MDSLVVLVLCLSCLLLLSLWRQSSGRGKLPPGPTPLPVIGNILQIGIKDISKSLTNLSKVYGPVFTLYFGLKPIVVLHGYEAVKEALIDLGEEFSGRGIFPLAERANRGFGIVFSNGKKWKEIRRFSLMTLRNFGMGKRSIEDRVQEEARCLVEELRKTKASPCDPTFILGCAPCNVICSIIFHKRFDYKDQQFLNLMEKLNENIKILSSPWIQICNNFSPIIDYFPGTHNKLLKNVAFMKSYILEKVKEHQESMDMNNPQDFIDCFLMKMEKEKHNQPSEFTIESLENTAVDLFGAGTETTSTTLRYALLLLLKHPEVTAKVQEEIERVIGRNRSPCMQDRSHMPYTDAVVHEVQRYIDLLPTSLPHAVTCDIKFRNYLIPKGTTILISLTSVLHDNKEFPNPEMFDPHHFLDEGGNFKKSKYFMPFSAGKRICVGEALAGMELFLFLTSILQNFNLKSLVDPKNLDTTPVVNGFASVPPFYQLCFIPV

[20] = system: Rattus norvegicus; assay: Trough plasma concentration in DIO-F344/Jcl rat at 10 mg/kg, po; format: ADME, organism-based; details: in vivo, read-out: Cmin
[21] = system: Rattus norvegicus; assay: Anorectic effect in DIO-F344/Jcl rat at 10 mg/kg, po administered for 2 days started 2 hrs prior to onset of dark period measured during compound dosing; format: functional; procedure, shortened: as §2
[22] = system: Rattus norvegicus; assay: Antiobesity activity in DIO-F344/Jcl rat assessed as reduction in body weight at 5 mg/kg, po dosed for 2 weeks and measured every 2 or 3 days relative to vehicle control; format: functional; set-up: scale not given: the % may be the effect or the level left; procedure, shortened: as §1
[23] = biological target: Cytochrome P450 2D6 (Homo sapiens, UniProt P10635); assay: Reversal inhibition of CYP2D6 (unknown origin) at 10 uM; format: ADME
Cytochrome P450 2D6, sequence (P10635 whole entry): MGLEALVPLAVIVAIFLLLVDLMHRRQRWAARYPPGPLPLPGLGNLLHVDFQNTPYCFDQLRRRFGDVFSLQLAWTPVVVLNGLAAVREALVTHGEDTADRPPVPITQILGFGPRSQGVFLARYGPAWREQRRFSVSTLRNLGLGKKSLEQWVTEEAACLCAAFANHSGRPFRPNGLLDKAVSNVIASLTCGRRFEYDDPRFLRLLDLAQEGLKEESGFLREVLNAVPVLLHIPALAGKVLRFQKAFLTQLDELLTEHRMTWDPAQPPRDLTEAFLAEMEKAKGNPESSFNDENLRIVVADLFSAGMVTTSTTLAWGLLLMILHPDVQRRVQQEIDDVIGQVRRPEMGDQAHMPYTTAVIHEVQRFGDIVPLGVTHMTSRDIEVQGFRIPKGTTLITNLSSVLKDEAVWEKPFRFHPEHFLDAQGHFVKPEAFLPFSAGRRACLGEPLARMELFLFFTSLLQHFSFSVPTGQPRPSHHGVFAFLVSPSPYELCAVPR

[24] = Ratio of drug level in brain to plasma in po dosed DIO-F344/Jcl rat; format: ADME, organism-based; details: read-out: BPR
[25] = system: Salmonella typhimurium; assay: Mutagenicity in Salmonella typhimurium TA1537 assessed as increase in number of revertant colony up to 5000 ug/plate by Ames test in absence of S9 fraction; format: toxicity, organism-based; details: salmonella enterica subsp. enterica serovar typhimurium
Procedure, shortened: (§4)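 Ames test in Salmonella typhimurium TA1537, with and without S9 metabolic activation. A positive call is a more than two-fold increase in revertant colonies over vehicle control.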

[26] = system: Plasma; assay: Unbound plasma concentration in DIO-F344/Jcl rat at 10 mg/kg, po; format: ADME, organism-based; details: in vivo
[27] = Oral bioavailability in Sprague-Dawley rat plasma at 1 mg/kg administered through cassette dosing by LC/MS/MS analysis; format: ADME, organism-based; procedure, shortened: as §3
[28] = system: Rattus norvegicus; assay: Anorectic effect in DIO-F344/Jcl rat assessed as reduction in cumulative food intake at 5 mg/kg, po administered once daily for 2 weeks measured during compound dosing; set-up: scale not given: the % may be the effect or the level left
[29] = system: Salmonella typhimurium; assay: Mutagenicity in Salmonella typhimurium TA1537 assessed as increase in number of revertant colony at 250 ug/plate by Ames test in absence of S9 fraction; format: toxicity, organism-based; details: salmonella enterica subsp. enterica serovar typhimurium; procedure, shortened: as §4
[30] = system: Salmonella typhimurium; assay: Mutagenicity in Salmonella typhimurium TA1537 at 250 ug by Ames test in presence of S9 fraction; format: toxicity, organism-based, Salmonella enterica subsp. enterica serovar Typhimurium; procedure, shortened: as §4
[31] = system: Salmonella typhimurium; assay: Mutagenicity in Salmonella typhimurium TA1537 assessed as increase in number of revertant colony at 313 ug/plate by Ames test in absence of S9 fraction; format: toxicity, organism-based; details: salmonella enterica subsp. enterica serovar typhimurium

## Cc1c(C2CC2)nn2ccc(-n3ccc(OCc4ccc(Cl)cc4)cc3=O)cc12
[1]
  IC50: 69 nM

## Cc1c2cc(-n3ccc(OCc4nc(C(F)(F)F)cs4)cc3=O)ccc2nn1C
[2]
  IC50: 76 nM
[1]
  IC50: 130 nM

## CCCn1nc2ccc(-n3ccc(OCc4ccc(Cl)cc4)cc3=O)cc2c1C
[2]
  IC50: 130 nM
[1]
  IC50: 210 nM

## CCn1nc2ccc(-n3ccc(OCc4ccc(Cl)cc4)cc3=O)cc2c1C
[2]
  IC50: 65 nM
[1]
  IC50: 140 nM

## Cc1c2cc(-n3ccc(OCc4csc(C(F)(F)F)c4)cc3=O)ccc2nn1C1CC1
[3]
  Activity: 7.6%
[4]
  Activity: Active
[5]
  Activity: 23.2%
[6]
  IC50: 79 nM
[7]
  Activity: 21.5%
[8]
  Vd: 0.949 L/kg
[9]
  inhibition (INH): Not Active
[10]
  clearance: 4.93 mL/min/kg
[11]
  Cmax: 426 ng/mL
[12]
  AUC(0-t) at 6 h: 2880 ng·h/mL
[13]
  inhibition (INH): Not Active
[14]
  Tmax: 2.7 h
[15]
  Activity: Dose-dependent effect
[2]
  IC50: 26 nM
[16]
  fraction unbound: 0.022
[17]
  Activity: Non-toxic
[18]
  inhibition (INH): Not Active
[19]
  inhibition (INH): Not Active
[20]
  concentration: 3.36 µM
[21]
  Activity: 30.6%
[22]
  Activity: 3.9%
[1]
  IC50: 38 nM
[23]
  inhibition (INH): Not Active
[24]
  Kp: 0.66
[25]
  Activity: Non-toxic
[26]
  Cp(f): 73.9 nM
[27]
  bioavailability: 78%
[28]
  Activity: 12.2%

## Cc1c2cc(-n3ccc(OCc4ccc(Cl)cc4)cc3=O)ccc2nn1C1CC1
[6]
  IC50: 33 nM
[8]
  Vd: 0.676 L/kg
[10]
  clearance: 3.45 mL/min/kg
[11]
  Cmax: 291 ng/mL
[12]
  AUC(0-t) at 6 h: 1810 ng·h/mL
[14]
  Tmax: 4 h
[2]
  IC50: 23 nM
[1]
  IC50: 31 nM
[25]
  Activity: Non-toxic
[27]
  bioavailability: 37%

## Cn1c(C2CC2)cc2ccc(-n3ccc(OCc4ccc(Cl)cc4)cc3=O)cc21
[1]
  IC50: 150 nM

## Cc1c2cc(-n3ccc(OCc4ccc(Cl)cc4)cc3=O)ccc2nn1C
[29]
  fold change (FC): 2
[2]
  IC50: 36 nM
[1]
  IC50: 35 nM
[30]
  Activity: Non-toxic

## Cc1c2cc(-n3ccc(OCc4ccc(F)cc4)cc3=O)ccc2nn1C1CC1
[2]
  IC50: 35 nM
[1]
  IC50: 43 nM
[25]
  Activity: Non-toxic

## Cc1c2cc(-n3ccc(OCc4csc(C(F)(F)F)n4)cc3=O)ccc2nn1C
[2]
  IC50: 130 nM
[1]
  IC50: 230 nM

## Cc1c2cc(-n3ccc(OCc4ccc(F)cc4)cc3=O)ccc2nn1C
[2]
  IC50: 76 nM
[1]
  IC50: 110 nM
[25]
  Activity: Non-toxic

## Cc1c2cc(-n3ccc(OCc4csc(C(F)(F)F)c4)cc3=O)ccc2nn1C
[31]
  fold change (FC): 2
[2]
  IC50: 70 nM
[1]
  IC50: 90 nM

## Cc1c2cc(-n3ccc(OCc4cc(C(F)(F)F)cs4)cc3=O)ccc2nn1C
[2]
  IC50: 38 nM
[1]
  IC50: 74 nM

## Cc1nn(C)c2ccc(-n3ccc(OCc4ccc(Cl)cc4)cc3=O)cc12
[1]
  IC50: 99 nM

## Cc1c2cc(-n3ccc(OCc4ccc(C(F)(F)F)s4)cc3=O)ccc2nn1C
[2]
  IC50: 90 nM
[1]
  IC50: 170 nM
